ChEMBL document CHEMBL5523707, “Novel Inhibitory Site Revealed by XAP044 Mode of Action on the Metabotropic Glutamate 7 Receptor Venus Flytrap Domain” (J Med Chem, 2024)
Calls of active or inactive are those of the source. The calls are words filed in the database; no cut-off is given here.

How the values were obtained:
[1] = molecular target: Metabotropic glutamate receptor 7 (Rattus norvegicus) (UniProt P35400); assay: Antagonist activity against LSP4-202-induced rat mGlu7 activation transfected in HEK293 cells co-transfected with chimeric Gqi9 assessed as decrease in LSP4-202 potency by measuring LSP4-202 maximum efficacy at 30 to 100 uM incubated for 24 hrs by IP-one HTRF assay relative to control; type: functional, cell-based; conditions: filed as antagonist, dose 30-100 µM
Chain of Metabotropic glutamate receptor 7 (Rattus norvegicus) (P35400 whole entry): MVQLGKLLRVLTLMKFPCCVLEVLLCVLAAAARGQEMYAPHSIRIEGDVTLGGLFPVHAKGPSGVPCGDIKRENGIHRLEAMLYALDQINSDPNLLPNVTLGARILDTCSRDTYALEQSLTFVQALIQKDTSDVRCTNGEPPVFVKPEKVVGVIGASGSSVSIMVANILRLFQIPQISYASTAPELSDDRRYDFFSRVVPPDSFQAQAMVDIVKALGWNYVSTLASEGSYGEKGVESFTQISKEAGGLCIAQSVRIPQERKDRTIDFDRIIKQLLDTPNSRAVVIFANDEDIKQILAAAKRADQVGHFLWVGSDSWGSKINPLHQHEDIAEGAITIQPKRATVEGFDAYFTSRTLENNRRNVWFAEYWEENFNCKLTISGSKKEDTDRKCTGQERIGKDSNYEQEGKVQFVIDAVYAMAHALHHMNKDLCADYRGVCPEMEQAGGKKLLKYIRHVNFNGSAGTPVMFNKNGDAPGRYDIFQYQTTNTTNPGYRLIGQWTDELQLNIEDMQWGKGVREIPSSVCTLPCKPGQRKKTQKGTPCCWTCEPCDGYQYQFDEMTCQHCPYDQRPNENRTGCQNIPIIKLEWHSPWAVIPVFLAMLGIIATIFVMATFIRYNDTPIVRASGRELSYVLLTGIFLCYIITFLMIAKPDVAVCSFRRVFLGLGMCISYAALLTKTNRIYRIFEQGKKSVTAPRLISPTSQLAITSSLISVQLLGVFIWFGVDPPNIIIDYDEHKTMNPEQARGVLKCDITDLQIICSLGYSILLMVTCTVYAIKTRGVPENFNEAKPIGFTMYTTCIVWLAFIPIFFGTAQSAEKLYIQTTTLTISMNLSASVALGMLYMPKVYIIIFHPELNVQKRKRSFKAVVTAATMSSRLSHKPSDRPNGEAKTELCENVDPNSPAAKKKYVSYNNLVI
In short: (§1)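 IP-One HTRF IP1 read-out in HEK293 transiently expressing rat mGlu7 plus chimeric Gqα9, 24 h after electroporation. LSP4-2022 concentration-response was tested with derivatives at 30 or 100 µM. Gives pEC50, pEC50/pEC50 control ratio, and max as % of LSP4-2022 maximal effect over basal. Triplicates, n independent experiments; paired t-test.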

Rattus norvegicus [2] = organism: Rattus norvegicus; assay: Ratio of pEC50 for antagonist activity against LSP4-202-induced rat mGlu7 activation transfected in HEK293 cells co-transfected with chimeric Gqi9 assessed as decrease in LSP4-202 potency to pEC50 for LSP4-202-induced rat mGlu7 activation transfected in HEK293 cells co-transfected with chimeric Gqi9; type: cell-based; in short: as §1
[3] = molecular target: Metabotropic glutamate receptor 7 (Rattus norvegicus) (UniProt P35400); assay: Antagonist activity against LSP4-202-induced rat mGlu7 activation transfected in HEK293 cells co-transfected with chimeric Gqi9 assessed as decrease in LSP4-202 potency by measuring LSP4-202 pEC50 incubated for 24 hrs by IP-one HTRF assay; type: functional, cell-based; in short: as §1
[4] = molecular target: Metabotropic glutamate receptor 7 (Rattus norvegicus) (UniProt P35400); assay: Competitive antagonist activity against rat mGlu7 receptor assessed as decrease in LSP4-202 effect at 0.3 to 30 uM by Schild plot analysis; conditions: filed as antagonist, dose 0.3-30 µM
In short: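 Schild analysis used the shift of LSP4-2022 concentration-response curves in IP-One IP1 assays. Cells were HEK293 co-transfected with rat mGlu7 and Gqα9. Data are means ± sem of 3 to 11 experiments run in triplicates.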

Rattus norvegicus [5] = organism: Rattus norvegicus; assay: Ratio of pEC50 for antagonist activity against LSP4-202 induced rat mGlu7 S229A mutant assessed as decrease in LSP4-202 potency by measuring LSP4-202 pEC50 at 100 uM to pEC50 for LSP4-202-induced rat mGlu7 S229A mutant
Rattus norvegicus [6] = organism: Rattus norvegicus; assay: Ratio of pEC50 for antagonist activity against LSP4-202 induced rat mGlu7 S229A mutant assessed as decrease in LSP4-202 potency by measuring LSP4-202 pEC50 at 30 uM to pEC50 for LSP4-202-induced rat mGlu7 S229A mutant
Rattus norvegicus [7] = organism: Rattus norvegicus; assay: Ratio of pEC50 for antagonist activity against LSP4-202 induced wild type rat mGlu7 assessed as decrease in LSP4-202 potency by measuring LSP4-202 pEC50 at 3 uM to pEC50 for LSP4-202-induced wild type rat mGlu7
Rattus norvegicus [8] = organism: Rattus norvegicus; assay: Ratio of pEC50 for antagonist activity against LSP4-202 induced rat mGlu7 S229A mutant assessed as decrease in LSP4-202 potency by measuring LSP4-202 pEC50 at 10 uM to pEC50 for LSP4-202-induced rat mGlu7 S229A mutant
[9] = Antagonist activity against LSP4-202-induced rat mGlu7 […] mutant assessed as decrease in LSP4-202 potency by measuring LSP4-202 pEC50 at 30 uM
Rattus norvegicus [10] = organism: Rattus norvegicus; assay: Ratio of pEC50 for antagonist activity against LSP4-202 induced wild type rat mGlu7 assessed as decrease in LSP4-202 potency by measuring LSP4-202 pEC50 at 30 uM to pEC50 for LSP4-202-induced wild type rat mGlu7
[11] = Antagonist activity against LSP4-202-induced rat mGlu7 […] mutant assessed as decrease in LSP4-202 potency by measuring LSP4-202 pEC50 at 10 uM
Rattus norvegicus [12] = organism: Rattus norvegicus; assay: Ratio of pEC50 for antagonist activity against LSP4-202 induced wild type rat mGlu7 assessed as decrease in LSP4-202 potency by measuring LSP4-202 pEC50 at 10 uM to pEC50 for LSP4-202-induced wild type rat mGlu7
[13] = molecular target: T1, Metabotropic glutamate receptor 7 (Rattus norvegicus, UniProt P35400); assay: Antagonist activity against rat mGlu7 activation transfected in HEK293 cells co-transfected with chimeric Gqi9 incubated for 24 hrs in presence of LSP4-2022 by IP-one HTRF assay; type: functional, cell-based
T1 sequence (P35400 whole entry): as above
In short: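 Inhibition curves were run with increasing inhibitor concentrations against IP1 production by 30 µM LSP4-2022. Rat mGlu7 was co-expressed with Gqα9 in HEK293 and assayed 24 h post-transfection with IP-One HTRF. IC50/pIC50 are means ± sem of independent experiments in triplicates. pIC50 compared to reference by unpaired t-test.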

[14] = Antagonist activity against LSP4-202-induced rat mGlu7 […] mutant assessed as decrease in LSP4-202 potency by measuring LSP4-202 pEC50 at 100 uM
[15] = molecular target: T1, Metabotropic glutamate receptor 7; assay: Agonist activity at wild type rat mGlu7; type: functional
In short: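 HEK293 cells were transiently transfected by electroporation with rat mGlu7 plasmid plus chimeric Gqα9 to couple to phospholipase C. They were grown in DMEM with 10% FBS on polyornithine-coated wells at 150 000 cells/well.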

[16] = molecular target: Metabotropic glutamate receptor 4 (Rattus norvegicus, UniProt P31423, S160A); assay: Agonist activity against rat mGlu4 S160A mutant
Chain of Metabotropic glutamate receptor 4 (Rattus norvegicus, UniProt P31423, S160A) (P31423 33-912 S160A limits assumed): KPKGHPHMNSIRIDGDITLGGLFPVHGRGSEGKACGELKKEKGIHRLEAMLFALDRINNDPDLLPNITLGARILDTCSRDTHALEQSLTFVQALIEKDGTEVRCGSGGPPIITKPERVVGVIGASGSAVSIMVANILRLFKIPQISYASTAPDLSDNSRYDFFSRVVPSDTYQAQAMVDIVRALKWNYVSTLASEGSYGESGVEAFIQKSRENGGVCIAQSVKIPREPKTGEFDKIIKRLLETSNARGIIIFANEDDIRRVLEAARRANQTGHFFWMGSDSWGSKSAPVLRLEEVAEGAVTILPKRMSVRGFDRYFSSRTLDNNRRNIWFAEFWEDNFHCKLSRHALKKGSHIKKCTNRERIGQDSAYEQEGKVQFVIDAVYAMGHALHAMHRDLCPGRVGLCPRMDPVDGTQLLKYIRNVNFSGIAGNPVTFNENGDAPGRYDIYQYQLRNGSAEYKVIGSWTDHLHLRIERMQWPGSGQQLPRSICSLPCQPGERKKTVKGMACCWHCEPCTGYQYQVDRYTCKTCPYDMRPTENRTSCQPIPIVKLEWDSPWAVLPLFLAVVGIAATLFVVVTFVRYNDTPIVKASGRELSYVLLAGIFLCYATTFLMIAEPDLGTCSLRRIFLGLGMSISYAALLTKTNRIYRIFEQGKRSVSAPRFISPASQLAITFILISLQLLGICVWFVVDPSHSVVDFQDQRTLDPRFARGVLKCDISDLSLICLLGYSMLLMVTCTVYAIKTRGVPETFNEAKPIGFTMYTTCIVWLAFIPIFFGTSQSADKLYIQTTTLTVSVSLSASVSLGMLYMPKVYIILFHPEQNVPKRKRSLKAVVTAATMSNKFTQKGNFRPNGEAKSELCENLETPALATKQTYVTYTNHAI

[17] = Agonist activity at rat mGlu4 R258Q/D262/R263 mutant
[18] = molecular target: Metabotropic glutamate receptor 7 (Rattus norvegicus, UniProt P35400, K60A); assay: Agonist activity at rat mGlu7 K60A mutant
Chain of Metabotropic glutamate receptor 7 (Rattus norvegicus, UniProt P35400, K60A) (P35400 35-915 K60A limits assumed): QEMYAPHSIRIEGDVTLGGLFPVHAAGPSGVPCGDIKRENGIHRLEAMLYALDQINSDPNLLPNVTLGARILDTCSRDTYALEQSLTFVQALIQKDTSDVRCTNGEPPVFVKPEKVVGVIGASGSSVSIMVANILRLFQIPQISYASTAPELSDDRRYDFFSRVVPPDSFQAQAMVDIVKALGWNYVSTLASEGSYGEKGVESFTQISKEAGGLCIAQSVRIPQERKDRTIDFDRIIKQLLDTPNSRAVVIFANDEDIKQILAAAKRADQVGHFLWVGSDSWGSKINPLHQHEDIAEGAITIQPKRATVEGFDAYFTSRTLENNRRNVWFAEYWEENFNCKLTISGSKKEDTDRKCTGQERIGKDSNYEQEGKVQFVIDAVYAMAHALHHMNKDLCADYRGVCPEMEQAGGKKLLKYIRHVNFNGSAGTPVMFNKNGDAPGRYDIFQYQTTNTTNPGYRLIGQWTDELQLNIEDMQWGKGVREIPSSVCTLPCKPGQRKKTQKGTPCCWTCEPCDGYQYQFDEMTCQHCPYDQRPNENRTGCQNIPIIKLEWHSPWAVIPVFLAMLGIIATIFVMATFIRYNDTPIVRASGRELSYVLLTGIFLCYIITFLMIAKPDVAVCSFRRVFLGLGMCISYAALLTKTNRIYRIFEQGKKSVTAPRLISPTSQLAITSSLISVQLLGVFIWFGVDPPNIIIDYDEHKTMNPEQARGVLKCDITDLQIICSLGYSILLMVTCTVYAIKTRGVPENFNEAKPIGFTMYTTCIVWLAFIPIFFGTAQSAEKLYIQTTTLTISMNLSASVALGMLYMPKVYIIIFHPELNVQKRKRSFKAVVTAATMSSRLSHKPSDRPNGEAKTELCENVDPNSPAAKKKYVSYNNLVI

[19] = molecular target: Metabotropic glutamate receptor 4 (Rattus norvegicus, UniProt P31423); assay: Agonist activity against wild type rat mGlu4; type: functional
Chain of Metabotropic glutamate receptor 4 (Rattus norvegicus, UniProt P31423) (P31423 whole entry): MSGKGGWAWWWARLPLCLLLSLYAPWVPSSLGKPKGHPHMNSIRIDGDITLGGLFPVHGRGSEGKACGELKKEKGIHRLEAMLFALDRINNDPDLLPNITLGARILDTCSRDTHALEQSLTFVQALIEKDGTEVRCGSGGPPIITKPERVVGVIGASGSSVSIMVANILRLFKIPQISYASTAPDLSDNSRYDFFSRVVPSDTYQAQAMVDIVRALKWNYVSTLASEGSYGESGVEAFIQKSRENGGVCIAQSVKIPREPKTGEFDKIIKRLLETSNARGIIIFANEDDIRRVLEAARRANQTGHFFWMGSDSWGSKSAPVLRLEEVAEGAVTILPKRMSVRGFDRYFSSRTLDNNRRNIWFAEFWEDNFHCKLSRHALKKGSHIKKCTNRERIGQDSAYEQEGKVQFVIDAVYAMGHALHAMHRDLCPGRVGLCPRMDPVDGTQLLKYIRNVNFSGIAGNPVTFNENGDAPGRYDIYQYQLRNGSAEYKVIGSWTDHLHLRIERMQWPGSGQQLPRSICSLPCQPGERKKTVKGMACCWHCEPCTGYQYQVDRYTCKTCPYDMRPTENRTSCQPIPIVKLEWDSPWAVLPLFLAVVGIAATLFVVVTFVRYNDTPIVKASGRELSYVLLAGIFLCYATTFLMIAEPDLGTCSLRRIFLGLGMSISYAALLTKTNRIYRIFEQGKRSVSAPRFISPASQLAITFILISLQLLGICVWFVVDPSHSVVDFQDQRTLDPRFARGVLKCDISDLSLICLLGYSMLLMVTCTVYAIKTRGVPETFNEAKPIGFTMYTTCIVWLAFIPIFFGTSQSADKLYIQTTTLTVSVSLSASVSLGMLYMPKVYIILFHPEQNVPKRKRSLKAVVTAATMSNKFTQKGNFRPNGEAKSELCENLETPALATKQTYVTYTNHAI

[20] = Agonist activity at rat mGlu4 loop beta-10-alpha7 region
[21] = molecular target: Metabotropic glutamate receptor 7 (Rattus norvegicus, UniProt P35400, N74A); assay: Agonist activity at rat mGlu7 N74A mutant
Chain of Metabotropic glutamate receptor 7 (Rattus norvegicus, UniProt P35400, N74A) (P35400 35-915 N74A limits assumed): as the sequence (P35400 35-915 K60A limits assumed) above, with A26K, N40A counted along it

[22] = Agonist activity at rat mGlu7 loop beta10-alpha7 region
[23] = molecular target: Metabotropic glutamate receptor 4 (Rattus norvegicus, UniProt P31423, R60A); assay: Agonist activity against rat mGlu4 R60A mutant
Chain of Metabotropic glutamate receptor 4 (Rattus norvegicus, UniProt P31423, R60A) (P31423 33-912 R60A limits assumed): as the sequence (P31423 33-912 S160A limits assumed) above, with R28A, A128S counted along it

[24] = molecular target: Metabotropic glutamate receptor 4 (Rattus norvegicus, UniProt P31423, S160D); assay: Agonist activity against rat mGlu4 S160D mutant
Chain of Metabotropic glutamate receptor 4 (Rattus norvegicus, UniProt P31423, S160D) (P31423 33-912 S160D limits assumed): as the sequence (P31423 33-912 S160A limits assumed) above, with A128D counted along it

[25] = Agonist activity at rat mGlu7 S229A mutant
[26] = molecular target: Metabotropic glutamate receptor 4 (Rattus norvegicus, UniProt P31423, R258A); assay: Agonist activity at rat mGlu4 R258A mutant
Chain of Metabotropic glutamate receptor 4 (Rattus norvegicus, UniProt P31423, R258A) (P31423 33-912 R258A limits assumed): as the sequence (P31423 33-912 S160A limits assumed) above, with A128S, R226A counted along it

[27] = molecular target: Metabotropic glutamate receptor 4 (Rattus norvegicus, UniProt P31423, K74A); assay: Agonist activity against rat mGlu4 K74A mutant
Chain of Metabotropic glutamate receptor 4 (Rattus norvegicus, UniProt P31423, K74A) (P31423 33-912 K74A limits assumed): as the sequence (P31423 33-912 S160A limits assumed) above, with K42A, A128S counted along it

[28] = Agonist activity at rat mGlu7 D314A mutant
[29] = Agonist activity at rat mGlu7 Q258R/D262/R263 mutant
[30] = molecular target: Metabotropic glutamate receptor 7 (Rattus norvegicus, UniProt P35400, N74K); assay: Agonist activity at rat mGlu7 N74K mutant
Chain of Metabotropic glutamate receptor 7 (Rattus norvegicus, UniProt P35400, N74K) (P35400 35-915 N74K limits assumed): as the sequence (P35400 35-915 K60A limits assumed) above, with A26K, N40K counted along it

Rattus norvegicus [31] = organism: Rattus norvegicus; assay: Ratio of pEC50 for antagonist activity against LSP4-202 induced rat mGlu7 S229A mutant assessed as decrease in LSP4-202 potency by measuring LSP4-202 pEC50 at 3 uM to pEC50 for LSP4-202-induced rat mGlu7 S229A mutant
[32] = Antagonist activity against LSP4-202-induced rat mGlu7 […] mutant assessed as decrease in LSP4-202 potency by measuring LSP4-202 pEC50 at 3 uM

Compound	Emax [1] [%]	Ratio (Rattus norvegicus [2])	further results
O=C(COc1ccc(Cl)cc1)c1ccc(O)cc1	98.5	0.83	
COc1ccc(C(=O)COc2ccc(I)c(C)c2)cc1	95.9	0.97	
NS(=O)(=O)c1ccc(OCC(=O)c2ccc(O)cc2)cc1	89.2	1.06	
COc1ccc(C(=O)COc2ccc(I)cc2)cc1	93.6	0.97	
COc1ccc2c(=O)c3oc4ccc(I)cc4c3oc2c1			inhibition [3]: inactive
O=C(COc1ccc(O)cc1)c1ccc(O)cc1	88.1	1.06	
O=C(O)c1ccc(OCC(=O)c2ccc(O)cc2)cc1	98.6	1.07	
O=C(COc1ccc(Br)cc1F)c1ccc(O)c(O)c1	90.3	0.76	Activity [4]: Active; Ratio (Rattus norvegicus [5]): 0.95; Ratio (Rattus norvegicus [6]): 0.93; Ratio (Rattus norvegicus [7]): 0.91; Ratio (Rattus norvegicus [8]): 0.91; EC50 [9]: 35.7 µM; pEC50 [9]: 4.53; Ratio (Rattus norvegicus [10]): 0.79; EC50 [11]: 38.2 µM; pEC50 [11]: 4.42; Ratio (Rattus norvegicus [12]): 0.85; IC50 ([13]; read-out: IC50): 3.44 µM; IC50 ([13]; read-out: pIC50 (converted)): 3.31 µM; EC50 [14]: 27 µM; pEC50 [14]: 4.6
COc1ccc2c(=O)c3oc4cc(I)ccc4c3oc2c1			inhibition [3]: inactive
O=C(COc1ccc(I)cc1)c1ccc(O)cc1	98.3	0.83	
COc1ccc(C(=O)COc2ccc(C(F)(F)F)cc2)cc1	96.6	0.97	
O=C(COc1ccc(F)cc1F)c1ccc(O)cc1	100	1.04	
O=C(COc1ccc([N+](=O)[O-])c([N+](=O)[O-])c1)c1ccc(O)cc1	101	1	
O=c1c2ccc(O)cc2oc2c1oc1ccc(I)cc12			inhibition [3]: inactive
O=c1c2ccccc2oc2c1oc1cc(O)ccc12			inhibition [3]: inactive
O=C(COc1cccc(O)c1)c1ccc(O)cc1	96.8	1.03	
O=c1c2ccccc2oc2c1oc1ccc(Br)cc12			inhibition [3]: inactive
Cc1cc(OCC(=O)c2ccc(O)cc2)ccc1I	97.5	0.96	
COc1ccc2c(c1)oc1c(=O)c3ccccc3oc12			inhibition [3]: inactive
O=C(COc1ccc(Cl)cc1Cl)c1ccc(O)cc1	92.3	0.94	
N[C@@H](CCP(=O)(O)O)C(=O)O			EC50 [15]: > 100 µM; EC50 [16]: 2.66 µM; EC50 [17]: 11.1 µM; EC50 [18]: 1980 µM; EC50 [19]: 0.343 µM; EC50 [20]: 0.505 µM; EC50 [21]: > 100 µM; EC50 [22]: 45 µM; EC50 [23]: 1.16 µM; EC50 [24]: 12.3 µM; EC50 [25]: 182 µM; EC50 [26]: 1.87 µM; EC50 [27]: 0.23 µM; EC50 [28]: > 1000 µM; EC50 [29]: > 100 µM; EC50 [30]: 10.5 µM
N#Cc1ccc(OCC(=O)c2ccc(O)cc2)cc1	92.6	0.89	
O=C(COc1c(F)cc(Br)cc1F)c1ccc(O)cc1	94.6	0.85	

Compound	Emax [1] [%]	Ratio (Rattus norvegicus [2])	further results
N#Cc1c(F)cc(OCC(=O)c2ccc(O)cc2)cc1F	94.2	1.03	
O=C(COc1ccc(C(F)(F)F)cc1)c1ccc(O)cc1	101	0.91	
O=C(COc1ccc(Br)cc1Br)c1ccc(O)cc1	96.1	0.97	
O=C(COc1ccc(Br)cc1F)c1ccc(O)c(F)c1		< 0.6	Activity [4]: Active; Ratio (Rattus norvegicus [5]): 0.82; Ratio (Rattus norvegicus [31]): 1; Ratio (Rattus norvegicus [6]): 0.91; Ratio (Rattus norvegicus [7]): 0.82; Ratio (Rattus norvegicus [8]): 0.97; EC50 [9]: 21.7 µM; pEC50 [9]: 4.68; Ratio (Rattus norvegicus [10]): 0.59; EC50 [11]: 9.91 µM; pEC50 [11]: 5; Ratio (Rattus norvegicus [12]): 0.72; IC50 ([13]; read-out: IC50): 0.95 µM; IC50 ([13]; read-out: pIC50 (converted)): 0.851 µM; EC50 [32]: 6.88 µM; pEC50 [32]: 5.16; EC50 [14]: 60.7 µM; pEC50 [14]: 4.25
O=C(COc1cccc(I)c1)c1ccc(O)cc1	102	1.02	
O=C(COc1ccc(Br)cc1)c1ccc(O)cc1	99.2	0.81	
O=c1c2ccccc2oc2c1oc1ccc(Cl)cc12			inhibition [3]: inactive
COc1ccc(C(=O)COc2ccc([N+](=O)[O-])cc2)cc1	85.2	0.95	
O=c1c2ccccc2oc2c1sc1ccccc12			inhibition [3]: inactive
COc1ccc(OCC(=O)c2ccc(O)cc2)cc1	97.6	0.96	
O=Cc1ccc(OCC(=O)c2ccc(O)cc2)cc1F	106	1	
O=C(COc1ccc([N+](=O)[O-])cc1)c1ccc(O)cc1	98.5	0.87	
COc1ccc(C(=O)COc2ccc(I)cc2)cc1OC	80.4	1.05	
O=C(COc1c(Cl)cc(Br)cc1Cl)c1ccc(O)cc1	101	1.01	
COc1ccc(OCC(=O)c2ccc(O)cc2)cc1OC	96	0.99	
O=c1c2ccc(F)cc2oc2c1oc1ccc(I)cc12			inhibition [3]: inactive
Cc1ccc(OCC(=O)c2ccc(O)cc2)cc1	95.4	0.96	
COc1ccc(C(=O)COc2ccc(C#N)cc2)cc1	89.4	0.95	
O=C(COc1ccc(Br)cc1Cl)c1ccc(O)cc1	93.3	0.95	
O=C(COc1ccc(Br)cc1F)c1cc(F)c(O)c(F)c1		< 0.6	Activity [4]: Active; IC50 ([13]; read-out: IC50): 1.25 µM; IC50 ([13]; read-out: pIC50 (converted)): 1.15 µM
Cc1cc(I)ccc1OCC(=O)c1ccc(O)cc1	98.3	0.97	
O=C(COc1ccc(Br)cc1F)c1ccc(O)cc1	87.3	0.76	IC50 ([13]; read-out: IC50): 2.6 µM; IC50 ([13]; read-out: pIC50 (converted)): 2.24 µM
O=c1c2ccc(O)cc2oc2c1oc1cc(I)ccc12			inhibition [3]: inactive
